Molecules are shown by their SMILES. pIC50: −log10 of the molar value. Converted amounts (≈) assume the structure as drawn.

We go through one compound from ChEMBL document CHEMBL1126989, “Synthesis and cytotoxicity of 1,6,7,8-substituted 2-(4'-substituted phenyl)-4-quinolones and related compounds: identification as antimitotic agents interacting with tubulin” (J Med Chem, 1993).

For one test, the system named is A549. Kind of test: Cytotoxicity in vitro expressed as 50% reduction in cell number after a 3-day incubation, in human lung carcinoma A-549 cell line. The note with it: A549, 72 h. Format: functional, cell-based. The method, boiled down: (§1)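 Cell lines adapted to antibiotic-free RPMI-1640 with 10% fetal calf serum; ca. 1×10^5 cells per well, overnight stabilization, then serial dilutions added, quadruplicate per concentration; medium-only controls. After 3-4 days, MTT added and incubated overnight; formazan dissolved in DMSO, absorbance at 570 nm. EC50 calculated from two data points bracketing 50% growth inhibition. Actinomycin as positive control.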

Test [1] relates to COLO 205. Kind of test: Inhibition of in vitro cell growth which reduces cell growth to 50% of level at start of experiment in colon COLO-205 cell line. Format: functional, Homo sapiens. The method, boiled down:
(§2)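 NCI in vitro disease-oriented screen across about 60 human tumour cell lines. The value is the LC50-type level: the drug concentration that cuts cell number to 50% of the count at the start of the experiment. Values are averages of 2 assays.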

Test [2] concerns COLO 205. Kind of test: Inhibition of in vitro cell growth which reduces cell growth to level at start of experiment in colon COLO-205 cell line. Format: functional, Homo sapiens.
Test [3] concerns HCC 2998. Kind of test: Inhibition of in vitro cell growth which reduces cell growth to level at start of experiment in colon HCC2998 cell line. Format: functional, Homo sapiens.
Test [4] relates to HCC 2998. Kind of test: Inhibition of in vitro cell growth which reduces cell growth to 50% of level at start of experiment in colon HCC2998 cell line. Format: functional, Homo sapiens. The method, boiled down:
as §2

Test [5] has as its system HT-29. Description: Inhibition of in vitro cell growth which reduces cell growth to 50% of level at start of experiment in colon HT-29 cell line. Format: functional, Homo sapiens. The method, boiled down: as §2
The next test concerns L1210 (1565). Description: Cytotoxicity in vitro expressed as 50% reduction in cell number after a 3-day incubation, in murine leukemia L-1210 cell line. Format: functional, cell-based. The note with it: Mus musculus, 72 h. The method, boiled down:
as §1

The next test relates to KB. Description: Cytotoxicity in vitro expressed as 50% reduction in cell number after a 3-day incubation, in human epidermoid carcinoma KB cell line. Format: functional, cell-based. The note with it: 72 h. The method, boiled down: as §1
Test [6] in a line: Inhibition of in vitro cell growth which reduces cell growth to 50% of level at start of experiment in colon KM-20L2 cell line. Format: functional, Homo sapiens. An outline of the steps: as §2
A short description of test [7]: Inhibition of in vitro cell growth which reduces cell growth to level at start of experiment in colon KM-20L2 cell line. Format: functional, Homo sapiens.
In another test the test system is P388. Description: Cytotoxicity in vitro expressed as 50% reduction in cell number after a 3-day incubation, in murine leukemia P-388 cell line. Format: functional, cell-based. The note with it: Mus musculus, P388, 72 h. An outline of the steps:
as §1

A further test relates to RPMI-7951. Description: Cytotoxicity in vitro expressed as 50% reduction in cell number after a 3-day incubation, in human melanoma RPMI-7951 cell line. Format: functional, cell-based. The note with it: RPMI-7951, 72 h. An outline of the steps:
as §1

Test [8] relates to SF-539. Kind of test: Inhibition of in vitro cell growth which reduces cell growth to level at start of experiment in CNS SF-539 cell line. Format: functional, Homo sapiens.
In test [9] the test system is SF-539. Description: Inhibition of in vitro cell growth which reduces cell growth to 50% of level at start of experiment in CNS SF-539 cell line. Format: functional, Homo sapiens. The method, boiled down:
as §2

The next test concerns the target Tubulin beta chain (Bos taurus, UniProt Q6B856). Kind of test: Inhibition of tubulin polymerization. Format: functional. An outline of the steps:
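Bovine brain tubulin 1.0 mg/mL (10 μM) with 1.0 M repurified monosodium glutamate, 1.0 mM MgCl2, 4% DMSO and drug; preincubated 15 min at 37 °C, chilled, GTP added; turbidity at 350 nm after jump from 0 to 37 °C, followed 20 min.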

The target in test [10] is T1, Tubulin (Bos taurus) (UniProt Q6B856+Q862L2+Q862F3). Kind of test: Percentage inhibition of colchicine binding by derivatives of 2-phenyl-4-quinolone at the ratio of 10:1. Format: protein assay. The note with it: concentration not given here.
Test [11] addresses T1, Tubulin (Bos taurus). Kind of test: Percentage inhibition of colchicine binding by derivatives of 2-phenyl-4-quinolone at the ratio of 1:1. Format: protein assay. The note with it: concentration not given here.
The next test concerns HCT-8. Description: Cytotoxicity in vitro expressed as 50% reduction in cell number after a 3-day incubation, in human ileocecal carcinoma HCT-8 cell line. Format: functional, cell-based. The note with it: HCT-8, 72 h. An outline of the steps: as §1
Test [12] deals with HT-29. Description: Inhibition of in vitro cell growth which reduces cell growth to level at start of experiment in colon HT-29 cell line. Format: functional, Homo sapiens.

Tubulin beta chain, sequence (Q6B856 whole entry): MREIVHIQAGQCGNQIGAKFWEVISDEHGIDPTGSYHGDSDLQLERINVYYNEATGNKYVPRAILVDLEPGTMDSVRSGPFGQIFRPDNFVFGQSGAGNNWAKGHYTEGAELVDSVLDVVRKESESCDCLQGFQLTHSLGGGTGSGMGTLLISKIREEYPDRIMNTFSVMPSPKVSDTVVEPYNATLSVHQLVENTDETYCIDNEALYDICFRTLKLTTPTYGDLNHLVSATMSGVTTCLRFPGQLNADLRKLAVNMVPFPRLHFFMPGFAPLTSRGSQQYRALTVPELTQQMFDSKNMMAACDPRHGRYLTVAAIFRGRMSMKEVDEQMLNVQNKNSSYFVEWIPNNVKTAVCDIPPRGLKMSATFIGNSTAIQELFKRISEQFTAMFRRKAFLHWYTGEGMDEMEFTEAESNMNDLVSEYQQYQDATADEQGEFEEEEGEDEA

By EC50 is commonly meant the midpoint of the concentration-response curve. A word on the pIC50: it is −log10 of the IC50, conventionally taken in molar units. The low end stands for a large IC50, the high end for a small IC50. As usually defined, the inhibition is the change of the read-out against control, counted positive when it falls. For the compound `Oc1cc(-c2ccccc2)nc2ccc(Cl)cc12`, the EC50 in the test on A549 was 0.51 µg/mL (≈ 1.99 µM); in the test with L1210 (1565) it was 0.5 µg/mL (≈ 1.96 µM); with KB, 0.49 µg/mL (≈ 1.92 µM); with P388, 0.84 µg/mL (≈ 3.29 µM); in the test with RPMI-7951, 0.64 µg/mL (≈ 2.5 µM); in the test on HCT-8, 0.7 µg/mL (≈ 2.74 µM). Besides, the LC50 in the test on COLO 205 [1] is recorded as -4; in the test on HCC 2998 [4], above -5; in the test on HT-29 [5] it was above -4; in test [6] it was -4; in the test on SF-539 [9], above -4. Also, the TGI is recorded as -5.6 in the test with COLO 205 [2]; -5 in the test with HCC 2998 [3]; -5.4 in test [7]; -5.4 in the test on SF-539 [8]; -4.9 with HT-29 [12]. On Tubulin beta chain, this compound showed a pIC50 of 5.49. The inhibition turned out to be 21% at Tubulin (Bos taurus) [10] and 6% on Tubulin (Bos taurus) [11].
